Results published in PMC3151333 (Cancer prevention research (Philadelphia, Pa.), 2011).
Like-named read-outs stand apart in the source and are kept apart here.

How the values were obtained:
[1] = LC-MS/MS determination of protocatechuic acid; assay type: in vivo, human; conditions: for donors whose saliva contained detectable PCA: final (240 minute) time point, 0.2 ng/ml detection limit
[2] = cited from earlier work
[3] = system: β-glucosidase; assay type: biochemical, human; conditions: 0.12% in PBS, 3 minute rinse
[4] = assay type: in vivo, human; conditions: for glucuronide of the parent anthocyanin in saliva (selected ion chromatograms): five minute Rinse III saliva samples; for saliva samples with cyanidin-3 sambubioside glucuronides detected: Rinse III
[5] = assay type: in vivo, human
[6] = 240 minute time point following 10% BRB gel application; cited from earlier work
[7] = system: rat liver microsomes; assay: Incubation of cyanidin-3 sambubioside with rat liver microsomes; assay type: in vitro ADME; conditions: similar retention time and tandem mass spectra as in saliva
[8] = Detection of protocatechuic acid O-glucuronide; assay type: in vivo, human
How it was run: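 Donors rinsed vigorously with 15 ml augmented BRB rinse (10% final BRB) for 3 min. Saliva was collected at timed intervals, acidified with 5% final formic acid and stored at −80°C. Ion-trap LC-MS coupled to HPLC was tuned by infusing a synthetic PCAOG standard. The run used full scan, zoom scan and CID product-ion scan, and the 329.0>153.0 transition was monitored at 35% energy.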

[9] = after ingestion of a 300 mg dose

O=C(O)c1ccc(O)c(O)c1 [PCA, protocatechuic acid]
retention in saliva after rinsing ([1]; BRB rinses): up to 4 hours
donors whose saliva contained detectable PCA ([1]; Rinse I): 2 of 10
donors whose saliva contained detectable PCA ([1]; Rinse II): 2 of 10
donors whose saliva contained detectable PCA ([1]; Rinse III): 6 of 10

[H]/N=C(\N/C(=N/[H])NCCCCCCNC(=N)NC(=N)Nc1ccc(Cl)cc1)Nc1ccc(Cl)cc1 [chlorhexidine gluconate]
mean peak plasma levels [2, 9]: 0.206 µg/g
time of mean peak plasma levels [2, 9]: 30 min
absorption from the gastrointestinal tract [2]: poorly absorbed
fraction retained in the oral cavity following rinsing [2]: ~30%
persistence in human saliva after rinsing [2]: at least 12 hours
retention by local adsorption, then slowly released over time [2]: approximately 30%
donors retaining appreciable functional β-glucosidase activity following rinsing [3]: 10 of 11
decrease in β-glucosidase in saliva following rinsing (mean ± s.e.m) ([3]; saliva 15 minutes after rinsing, n=11, p<0.001): 69.43% ±7.24

OC[C@H]1O[C@@H](Oc2cc3c(O)cc(O)cc3[o+]c2-c2ccc(O)c(O)c2)[C@H](O)[C@@H](O)[C@@H]1O [cyanidin 3-glucoside]
glucuronide of the parent anthocyanin in saliva (selected ion chromatograms) [4]: did not reveal any novel peaks
salivary BRB anthocyanin level, Rinse I relative to Rinse III ([5]; in vivo): significantly higher
salivary anthocyanin level, Rinse II relative to Rinse I ([5]; in vivo): significantly lower

C[C@@H]1O[C@@H](OC[C@H]2O[C@@H](Oc3cc4c(O)cc(O)cc4[o+]c3-c3ccc(O)c(O)c3)[C@H](O)[C@@H](O)[C@@H]2O)[C@H](O)[C@H](O)[C@H]1O [cyanidin 3-rutinoside]
glucuronide of the parent anthocyanin in saliva (selected ion chromatograms) [4]: did not reveal any novel peaks
donors retaining any salivary anthocyanins, including rutinoside [6]: 3 out of 5
donors showing detectable rutinoside in saliva ([5]; in vivo): 10 out of 10
rutinoside levels in saliva (mean ± S.D.) ([5]; in vivo): 2287.12 ± 489.55 µg/mL
salivary BRB anthocyanin level, Rinse I relative to Rinse III ([5]; in vivo): significantly higher

OC[C@H]1O[C@@H](Oc2cc3c(O)cc(O)cc3[o+]c2-c2ccc(O)c(O)c2)[C@H](O[C@@H]2OC[C@@H](O)[C@H](O)[C@H]2O)[C@@H](O)[C@@H]1O.[Cl-] [cyanidin 3-sambubioside]
metabolite formation on incubation with rat liver microsomes [7]: generated cyanidin-3 sambubioside glucuronides
salivary BRB anthocyanin level, Rinse I relative to Rinse III ([5]; in vivo): significantly higher

Oc1cc(O)c2cc(O)c(-c3ccc(O)c(O)c3)[o+]c2c1 [cyanidin]
time by which salivary cyanidin levels were undetectable ([5]; all samples from all rinses): ≤ 60 min
aglycone cyanidin in early saliva samples ([5]; up to 5 minute post rinse, all three rinse groups, all donors): detectable levels

cyanidin-3 sambubioside glucuronides
saliva samples with cyanidin-3 sambubioside glucuronides detected ([4]; 30 minute samples): 3 of 6
saliva samples with cyanidin-3 sambubioside glucuronides detected ([4]; five minute time point samples): 6 of the 6
cyanidin 3-sambubioside glucuronides in saliva ([4]; after the 30 minute post rinse samples): no cyanidin 3-sambubioside glucuronides were observed

protocatechuic acid O-glucuronide [PCAOG]
PCAOG peaks in later time point saliva samples ([8]; 30, 60, 120 and 240 min after Rinse III, either donor): did not reveal any peaks
donors with PCAOG peak detected in saliva ([8]; 5 min saliva sample after Rinse III): 1 of the 2
